Assay results reported in PMC7596007 (Cell, 2020).

Key:
[1] = tested on: cardiovascular and respiratory functions of rats; test: Non-invasive measurement of cardiovascular and respiratory functions; format: in vivo; settings: rat
In short: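 Anaesthetised rats had the neck trimmed for a size-matched collar sensor of a non-invasive pulse oximeter. Recorded heart rate, pulse distention (local blood flow), breath rate and oxygen saturation after test compound or SBECD vehicle. Monitored 60-600 min; maximal signal deflection taken; 1-4 animals per dose.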

[2] = target: fast skeletal myosin-2 isoforms isolated from rabbit psoas muscle (Oryctolagus cuniculus, UniProt Q28641); test: Actin-activated steady-state ATPase inhibition, rabbit psoas skeletal myosin; format: biochemical
Chain of fast skeletal myosin-2 isoforms isolated from rabbit psoas muscle (Q28641 1-813): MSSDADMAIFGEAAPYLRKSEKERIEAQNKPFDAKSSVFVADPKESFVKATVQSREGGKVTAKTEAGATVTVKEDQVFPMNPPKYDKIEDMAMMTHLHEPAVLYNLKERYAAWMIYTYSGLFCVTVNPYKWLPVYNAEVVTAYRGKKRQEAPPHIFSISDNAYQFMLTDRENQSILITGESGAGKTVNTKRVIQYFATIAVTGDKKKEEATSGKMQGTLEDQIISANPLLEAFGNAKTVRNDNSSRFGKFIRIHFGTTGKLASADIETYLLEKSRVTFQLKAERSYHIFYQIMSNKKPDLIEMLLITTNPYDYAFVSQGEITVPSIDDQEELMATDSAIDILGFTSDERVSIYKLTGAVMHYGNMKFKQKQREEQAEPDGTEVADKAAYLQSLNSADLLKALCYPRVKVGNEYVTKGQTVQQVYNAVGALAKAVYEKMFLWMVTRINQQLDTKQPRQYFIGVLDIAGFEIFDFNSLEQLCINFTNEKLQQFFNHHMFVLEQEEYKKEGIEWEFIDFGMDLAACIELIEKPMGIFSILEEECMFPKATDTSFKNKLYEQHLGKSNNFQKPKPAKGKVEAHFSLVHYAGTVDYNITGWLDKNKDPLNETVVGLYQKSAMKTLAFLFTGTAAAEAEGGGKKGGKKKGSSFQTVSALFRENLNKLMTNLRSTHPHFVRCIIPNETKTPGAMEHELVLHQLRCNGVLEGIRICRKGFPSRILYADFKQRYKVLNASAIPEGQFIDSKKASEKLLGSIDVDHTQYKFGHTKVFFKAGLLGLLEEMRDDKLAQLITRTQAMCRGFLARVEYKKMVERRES
Chain of fast skeletal myosin-2 isoforms isolated from rabbit psoas muscle (P02602 52-192 partner): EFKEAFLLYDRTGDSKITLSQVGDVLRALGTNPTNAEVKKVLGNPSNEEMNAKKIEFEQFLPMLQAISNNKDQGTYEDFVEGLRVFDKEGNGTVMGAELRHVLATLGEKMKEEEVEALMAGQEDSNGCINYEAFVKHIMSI
In short: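 Rabbit psoas S1 made by α-chymotrypsin digestion (0.25 mg/ml, 10 min, 25°C), stopped with 3 mM PMSF, then purified on MonoS. Assayed by NADH-PK/LDH coupled ATPase at 25°C for 15 min: 0.5 mM ATP, 25 μM F-actin, 10 mM MOPS pH 7.0, 4 mM MgCl2. Rate read at 340 nm by linear regression; inhibitor at varied concentrations, 1% DMSO.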

[3] = target: slow skeletal/β-cardiac myosin isolated from left ventricle of porcine heart (Sus scrofa, UniProt P79293); test: Actin-activated steady-state ATPase inhibition, porcine cardiac myosin; format: biochemical; settings: even at extremely high concentrations
[4] = target: smooth muscle myosin-2 (Gallus gallus, UniProt P10587); test: Actin-activated steady-state ATPase inhibition, smooth muscle myosin; format: biochemical, chicken; settings: even at extremely high concentrations
Chain of smooth muscle myosin-2 (P10587 84-789 limits assumed): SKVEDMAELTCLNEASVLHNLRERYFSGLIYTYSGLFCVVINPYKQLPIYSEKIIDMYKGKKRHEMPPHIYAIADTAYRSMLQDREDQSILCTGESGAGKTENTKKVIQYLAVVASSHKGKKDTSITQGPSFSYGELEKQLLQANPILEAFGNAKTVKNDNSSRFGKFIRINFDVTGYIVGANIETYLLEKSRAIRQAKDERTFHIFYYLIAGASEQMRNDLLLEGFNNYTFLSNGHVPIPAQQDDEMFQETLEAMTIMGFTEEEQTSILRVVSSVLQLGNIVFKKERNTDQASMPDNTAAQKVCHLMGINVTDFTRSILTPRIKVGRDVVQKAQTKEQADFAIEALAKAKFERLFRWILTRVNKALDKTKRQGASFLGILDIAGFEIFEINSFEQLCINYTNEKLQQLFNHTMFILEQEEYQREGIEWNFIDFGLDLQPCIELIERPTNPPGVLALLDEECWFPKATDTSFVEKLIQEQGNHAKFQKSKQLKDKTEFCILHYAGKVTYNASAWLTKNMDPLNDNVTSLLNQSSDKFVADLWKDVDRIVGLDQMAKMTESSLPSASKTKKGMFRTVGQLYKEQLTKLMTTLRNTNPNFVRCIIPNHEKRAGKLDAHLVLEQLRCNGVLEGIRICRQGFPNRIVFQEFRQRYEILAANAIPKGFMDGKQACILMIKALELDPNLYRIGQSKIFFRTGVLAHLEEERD
Chain of smooth muscle myosin-2 (P02607 whole entry partner): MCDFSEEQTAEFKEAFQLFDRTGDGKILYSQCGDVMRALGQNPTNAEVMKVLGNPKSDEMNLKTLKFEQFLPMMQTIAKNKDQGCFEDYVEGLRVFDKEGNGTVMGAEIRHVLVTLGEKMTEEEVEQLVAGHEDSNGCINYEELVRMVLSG
In short: (§1)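 Steady-state actin-activated ATPase measured by NADH-PK/LDH coupled assay at 25°C for 15 min. Buffer: 10 mM MOPS pH 7.0, 4 mM MgCl2, 2 mM β-mercaptoethanol, with 0.5 mM ATP, 25 μM F-actin, 1 mM PEP, 200 μM NADH and 2% PK/LDH. NADH decrease followed at 340 nm; activity taken from linear regression of absorbance over time. Inhibitor added at varied concentrations in DMSO (1% final).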

[5] = target: NM2A (Homo sapiens, UniProt P35579); test: Actin-activated steady-state ATPase inhibition, NM2A; format: biochemical; settings: even at extremely high concentrations
Chain of NM2A (P35579 1-775): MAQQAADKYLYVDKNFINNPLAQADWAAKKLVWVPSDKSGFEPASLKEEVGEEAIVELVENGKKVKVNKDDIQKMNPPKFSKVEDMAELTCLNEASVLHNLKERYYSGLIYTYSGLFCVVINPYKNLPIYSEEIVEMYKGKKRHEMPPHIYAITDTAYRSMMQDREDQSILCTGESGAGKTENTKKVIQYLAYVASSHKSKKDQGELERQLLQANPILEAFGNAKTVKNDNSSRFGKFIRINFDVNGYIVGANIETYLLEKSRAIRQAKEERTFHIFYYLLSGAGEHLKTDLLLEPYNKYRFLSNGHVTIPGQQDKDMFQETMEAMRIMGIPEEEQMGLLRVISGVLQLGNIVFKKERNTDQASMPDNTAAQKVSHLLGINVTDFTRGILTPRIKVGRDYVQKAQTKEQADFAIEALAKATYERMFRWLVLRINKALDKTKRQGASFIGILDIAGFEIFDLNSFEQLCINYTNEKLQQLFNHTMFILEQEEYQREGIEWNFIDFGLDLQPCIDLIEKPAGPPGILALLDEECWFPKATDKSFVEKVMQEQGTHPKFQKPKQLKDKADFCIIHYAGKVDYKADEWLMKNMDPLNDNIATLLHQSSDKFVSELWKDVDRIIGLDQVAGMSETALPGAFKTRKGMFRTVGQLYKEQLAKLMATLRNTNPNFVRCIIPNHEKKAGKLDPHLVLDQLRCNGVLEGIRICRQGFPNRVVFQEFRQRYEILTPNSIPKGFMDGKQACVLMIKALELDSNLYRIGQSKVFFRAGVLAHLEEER
In short: as §1

[6] = target: NM2B (Homo sapiens, UniProt P35580); test: Actin-activated steady-state ATPase inhibition, NM2B; format: biochemical; settings: even at extremely high concentrations
In short: as §1

[7] = target: human non-muscle myosin-2C (NM2C) (Homo sapiens, UniProt Q7Z406); test: Actin-activated steady-state ATPase inhibition, NM2C wild type; format: biochemical; settings: wild-type form
Chain of human non-muscle myosin-2C (NM2C) (Q7Z406 1-799): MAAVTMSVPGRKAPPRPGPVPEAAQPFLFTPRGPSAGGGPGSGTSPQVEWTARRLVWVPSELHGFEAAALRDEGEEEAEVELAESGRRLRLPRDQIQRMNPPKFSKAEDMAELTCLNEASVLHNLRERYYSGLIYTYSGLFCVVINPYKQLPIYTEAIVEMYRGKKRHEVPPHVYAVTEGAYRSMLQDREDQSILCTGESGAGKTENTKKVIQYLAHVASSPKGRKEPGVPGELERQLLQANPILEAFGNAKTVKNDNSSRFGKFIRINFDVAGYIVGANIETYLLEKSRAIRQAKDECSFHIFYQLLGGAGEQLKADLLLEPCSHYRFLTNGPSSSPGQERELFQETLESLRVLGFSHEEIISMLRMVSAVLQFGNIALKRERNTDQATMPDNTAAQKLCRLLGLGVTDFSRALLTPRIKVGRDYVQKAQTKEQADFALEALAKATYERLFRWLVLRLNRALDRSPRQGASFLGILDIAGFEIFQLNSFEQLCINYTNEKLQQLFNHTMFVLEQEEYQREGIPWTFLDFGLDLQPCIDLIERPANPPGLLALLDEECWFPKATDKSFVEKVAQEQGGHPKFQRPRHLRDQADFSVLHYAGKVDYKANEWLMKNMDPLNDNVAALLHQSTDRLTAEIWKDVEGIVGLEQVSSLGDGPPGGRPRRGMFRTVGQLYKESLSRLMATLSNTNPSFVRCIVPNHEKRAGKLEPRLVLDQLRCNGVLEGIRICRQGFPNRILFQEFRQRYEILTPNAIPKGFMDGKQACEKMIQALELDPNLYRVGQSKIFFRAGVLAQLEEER
In short: as §1

[8] = target: NM2C^F490L variant (Homo sapiens, UniProt Q7Z406, F490L); test: Actin-activated steady-state ATPase inhibition, NM2C F490L variant; format: biochemical; settings: expressed variant
Chain of NM2C^F490L variant (Q7Z406 1-799 F490L): as the sequence (Q7Z406 1-799) above, with F490L counted along it
In short: as §1

[9] = target: expressed human β-cardiac myosin (Homo sapiens, UniProt P12883); test: Actin-activated steady-state ATPase inhibition, expressed human β-cardiac myosin; format: biochemical
Chain of expressed human β-cardiac myosin (P12883 85-778 limits assumed): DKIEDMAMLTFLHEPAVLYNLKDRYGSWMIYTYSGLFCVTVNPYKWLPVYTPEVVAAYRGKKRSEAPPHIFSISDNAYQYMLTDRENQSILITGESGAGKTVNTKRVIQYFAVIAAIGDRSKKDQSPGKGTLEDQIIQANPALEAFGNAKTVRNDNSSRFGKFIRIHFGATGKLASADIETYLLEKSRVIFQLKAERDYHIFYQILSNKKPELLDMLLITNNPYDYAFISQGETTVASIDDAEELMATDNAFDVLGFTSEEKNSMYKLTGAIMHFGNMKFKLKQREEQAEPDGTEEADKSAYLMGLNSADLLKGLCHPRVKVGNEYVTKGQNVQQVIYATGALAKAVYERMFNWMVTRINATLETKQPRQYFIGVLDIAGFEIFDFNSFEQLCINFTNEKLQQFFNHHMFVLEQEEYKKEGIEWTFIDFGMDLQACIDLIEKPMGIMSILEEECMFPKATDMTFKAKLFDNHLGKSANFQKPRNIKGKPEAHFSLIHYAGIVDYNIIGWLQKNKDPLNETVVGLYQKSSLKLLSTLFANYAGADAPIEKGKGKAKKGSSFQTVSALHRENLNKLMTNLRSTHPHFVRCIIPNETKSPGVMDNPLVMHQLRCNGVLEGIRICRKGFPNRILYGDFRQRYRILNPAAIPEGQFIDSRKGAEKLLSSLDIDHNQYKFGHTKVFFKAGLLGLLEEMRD
Chain of expressed human β-cardiac myosin (P08590 whole entry partner): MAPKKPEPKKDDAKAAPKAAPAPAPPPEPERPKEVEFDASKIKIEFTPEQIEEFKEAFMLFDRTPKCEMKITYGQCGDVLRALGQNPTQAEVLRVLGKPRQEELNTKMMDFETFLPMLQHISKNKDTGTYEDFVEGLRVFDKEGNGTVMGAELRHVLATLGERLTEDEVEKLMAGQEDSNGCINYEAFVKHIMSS
In short: as §1

[10] = tested on: skeletal myosin samples from m.vastus lateralis; test: Actin-activated ATPase inhibition, human m. vastus lateralis biopsy myosin; format: biochemical; settings: patient-derived biopsies; 56% fast isoforms
[11] = tested on: skeletal myosin samples from m.soleus; test: Actin-activated ATPase inhibition, human m. soleus biopsy myosin; format: biochemical; settings: patient-derived biopsy; 28% fast isoforms
[12] = target: β-cardiac myosin isolated from human heart left ventricle (Homo sapiens, UniProt P12883); test: Actin-activated ATPase inhibition, human heart left ventricle myosin; format: biochemical
Chain of β-cardiac myosin isolated from human heart left ventricle (P12883 85-778 limits assumed): as the sequence (P12883 85-778 limits assumed) above
Chain of β-cardiac myosin isolated from human heart left ventricle (P08590 whole entry partner): as the sequence (P08590 whole entry partner) above
In short: as §1

[13] = tested on: rat hindleg isometric force; test: Isometric force measurement of rat hindleg; format: in vivo
[14] = Concentration measurement from tissue samples; format: in vivo; settings: rat
In short: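 Male Wistar rats (200-250 g) dosed i.p. or orally, over-anaesthetised; tissues collected and frozen at −80°C. Extracts chloroform-dried, taken up in 50/50 water-acetonitrile, sonicated, centrifuged, then ultracentrifuged (60,000 rpm, 10°C, 60 min). HPLC-MS on RP-18 column, isocratic 50% H2O (0.1% TFA)/50% ACN (0.09% TFA), 0.5 ml/min. Quantified from 400 nm peak area against a calibration curve.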

[15] = tested on: spastic rats after pyramidal tract lesion; test: Spastic cerebral palsy rat model, open-field gait analysis; format: in vivo; settings: for ratio of left turns: Rat-A, 15% before
In short: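 Spasticity induced in rats by stereotaxic injection of 15 μl ethanol into the left pyramidal tract (ML −0.8, AP −10, DV 9.7 mm from dura). Rats filmed for 15 min in an 80×80 cm open field with transparent floor, with deep-learning 3D paw tracking. Gait parameters Z-scored and run through PCA. Falls and cramps normalised to distance. Oral 15 or 20 mg/kg; recorded before and 1-21 h after dosing.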

[16] = tested on: spastic rats after pyramidal tract lesion; test: Spastic cerebral palsy rat model, cylinder assay; format: in vivo; settings: Rat-B and C, three and five hours after oral 20 mg/kg treatment
[17] = tested on: Caco-2; test: Caco-2 permeability assay; format: in vitro ADME; settings: faster transfer in the absorptive direction over the excretive direction
In short: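 Outsourced Caco-2 permeability, measured apical-to-basolateral and basolateral-to-apical, in the presence of two transporter inhibitors. Mean ± SD, n = 2.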

[18] = target: hERG potassium channel (Homo sapiens, UniProt Q12809); test: Predictor hERG Fluorescence Polarization Assay; format: binding; settings: up to 5 μM
In short: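 Outsourced hERG fluorescence-polarisation binding assay, test compound up to 5 μM. Mean ± SEM, n = 2.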

[19] = tested on: 186 different human G-protein-coupled-receptors (GPCRs); test: gpcrMAX panel; format: cell-based; settings: 5 μM; 186 GPCRs
In short: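 gpcrMAX service panel of 186 human GPCRs from 60 families, read in both agonist and inhibition modes; test compound at 5 μM. Mean ± SEM, n = 2.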

[20] = tested on: 484 kinases; test: SelectScreen Kinase Profiling panel; format: biochemical, human; settings: 5 μM
In short: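 Outsourced SelectScreen panel of wild-type and common mutant human kinases; test compound at 5 μM. Mean ± SEM, n = 2.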

[21] = tested on: 23 human hormone nuclear receptors (HNR); test: SelectScreen Nuclear Receptor Profiling; format: binding; settings: 5 μM; 23 receptors
In short: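 Outsourced SelectScreen binding profile on 23 human hormone nuclear receptors; test compound at 5 μM. Mean ± SEM, n = 2.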

[22] = tested on: human adult dermal fibroblast (hDFa); test: CyQUANT LDH Cytotoxicity assay, dermal fibroblasts; format: cell-based; settings: 20 μM and 50 μM, 48 and 120 hours
In short: (§2)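 LDH release (CyQUANT kit, per manufacturer) from human adult dermal and lung fibroblasts. Cells exposed to 20 or 50 μM test compound for 48 and 120 h.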

[23] = tested on: human adult lung (hLFa) fibroblast; test: CyQUANT LDH Cytotoxicity assay, lung fibroblasts; format: cell-based; settings: 20 μM and 50 μM, 48 and 120 hours
In short: as §2

[24] = tested on: TA98; test: Ames MPF reverse mutagenicity assay, TA98; format: cell-based, S.typhimurium; settings: absence and presence of rat liver S9 fraction
In short: (§3)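 Ames MPF reverse mutagenicity run per kit instructions on Salmonella TA98 and TA100. Each strain tested without and with phenobarbital/β-naphthoflavone-induced rat liver S9 fraction.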

[25] = tested on: TA100; test: Ames MPF reverse mutagenicity assay, TA100; format: cell-based, S.typhimurium; settings: absence and presence of rat liver S9 fraction
In short: as §3

Cc1ccc2c(c1)C(=O)[C@]1(O)CCN(c3ccc(N)cc3)C1=N2 [AmBleb, para-aminoblebbistatin, reference compound]
time to death due to heart failure ([1]; 16 mg/kg): ≤ 15 min

Cc1cc2c(s1)N=C1N(c3ccc(N4CCOCC4)cc3)CC[C@@]1(O)C2=O [MPH-220]
ATPase inhibition of fast skeletal myosin (selectivity, in words) [2]: selective inhibition
ATPase activity inhibition of cardiac myosin [3]: did not inhibit
ATPase activity inhibition of smooth muscle myosin-2 [4]: did not inhibit
ATPase activity inhibition of NM2A [5]: did not inhibit
ATPase activity inhibition of NM2B [6]: did not inhibit
ATPase activity inhibition of NM2C [7]: not inhibited
ATPase sensitivity of NM2C F490L variant [8]: became sensitive
ATPase activity inhibition of expressed human β-cardiac myosin [9]: essentially unaffected
ATPase inhibition of m.vastus lateralis myosin sample [10]: 70%
ATPase inhibition of m.soleus myosin sample [11]: 29%
ATPase inhibition of human heart left ventricle β-cardiac myosin (in words) [12]: unaffected
isometric force decrease τi.p. ([13]; 18 mg/kg, intraperitoneal injection in 200 μl DMSO, anesthetized rats): 34 min
leg phase before force decrease, corresponding to absorption ([13]; 18 mg/kg, oral in 30% SBECD): 17 min
isometric force decrease τp.o. ([13]; 18 mg/kg, orally through gavage tube in 30% SBECD, anesthetized rats): 53 min
persistence of decreased force ([13]; rat hindleg, oral treatment): more than 10 hours
effect on cardiovascular and respiratory functions ([1]; 18 mg/kg): neither 13 mg/kg MPH-188 (H) nor 18 mg/kg MPH-220 (I) had any significant effect
cardiac and respiratory functions versus excipient control ([1]; 10-hour experiments under anesthesia): neither cardiac nor respiratory functions differed significantly
maximum decrease in heart rate and blood flow parameters ([1]; 10-hour-long anesthesia): ≤ 25%
cardiac function ([1]; concentration range effective in force relaxation): not perturbed
concentration in the diaphragm [14]: much lower compared to other striated muscle samples
concentration in the liver [14]: only temporarily elevated
concentration in target muscles relative to the inhibitory constant [IC50] ([14]; after 3 hours): 10 fold
elimination from blood and other tissues ([14]; after 3 hours): completely eliminated
concentration in cardiac tissue ([14]; high doses (up to 130 mg/kg)): 3000 to 7000 nM
accumulation in skeletal muscle samples over other tissues ([14]; versus brain, heart, kidney and blood): few-fold accumulation
ratio of left turns ([15]; 40 minutes after 15 mg/kg treatment): 38%
ratio of left turns ([15]; three hours after 15 mg/kg treatment): 51%
relative frequency of random falling and spontaneous cramping ([15]; Rat-C, 20 mg/kg, open field test): decreased drastically
persistence of enhanced gait functions ([15]; Rat-D, 20 mg/kg): persistent for five hours
PC1 scores (major gait component) ([15]; global PCA, 20 mg/kg oral): significantly decreased
time of maximal effect on PC1 scores ([15]; global PCA, 20 mg/kg oral): 3 h
standing up in the cylinder, wall touches with both forepaws [16]: same number of events as their healthy littermates
Caco-2 permeability [17]: highly permeable
hERG potassium channel inhibition [18]: did not observe inhibition
GPCR inhibition or activation [19]: ≤ 30%
kinase inhibition [20]: ≤ 20%
effect on hormone nuclear receptors [21]: remained unaffected
cytotoxicity (LDH) [22]: not toxic
cytotoxicity (LDH) [23]: not toxic
mutagenicity, frameshift (TA98) [24]: Lack of mutagenicity
mutagenicity, base-pair substitution (TA100) [25]: Lack of mutagenicity

Cc1ccc2c(c1)C(=O)C1(O)CCN(c3ccccc3)C1=N2 (stereo not drawn) [blebbistatin, reference compound]
ATPase activity inhibition of expressed human β-cardiac myosin [9]: completely blocked
ATPase inhibition of m.vastus lateralis myosin sample [10]: more than 90%
ATPase activity reduction of human cardiac myosin sample ([12]; human heart left ventricle): more than 90%
